The term IC50 denotes the concentration needed to halve the response being measured.

In ChEMBL document CHEMBL2390862, “Enmein-type diterpenoid analogs from natural kaurene-type oridonin: Synthesis and their antitumor biological evaluation” (Eur J Med Chem, 2013) one finds Activity, viability and IC50 data, which are given here for one molecule.

The subject of assay [1] is Bel-7402. Description: Induction of apoptosis in human Bel7402 cells assessed as early and late apoptotic cells at 0.6 uM after 2 days by Annexin-V/FITC-propidium iodide staining-based flow cytometry (reference value: 4.8 %). The assay is classed as functional. Background: In flow cytometry, cells or beads pass a laser one at a time.
Assay [2] deals with Bel-7402. Description: Induction of apoptosis in human Bel7402 cells assessed as late apoptotic cells at 0.3 uM after 2 days by Annexin-V/FITC-propidium iodide staining-based flow cytometry (reference value: 2.2 %). The assay is classed as functional.
Assay [3] relates to Bel-7402. Description: Induction of apoptosis in human Bel7402 cells assessed as viable cells at 0.3 uM after 2 days by Annexin-V/FITC-propidium iodide staining-based flow cytometry (reference value: 94.1 %). The assay is classed as functional. As to conditions: Bel-7402, 48 h, read-out: Activity.
Assay [4] relates to Bel-7402. Description: Induction of apoptosis in human Bel7402 cells assessed as early apoptotic cells at 0.15 uM after 2 days by Annexin-V/FITC-propidium iodide staining-based flow cytometry (reference value: 2.6 %). The assay is classed as functional.
The test system of assay [5] is Bel-7402. The experiment in a line: Induction of apoptosis in human Bel7402 cells assessed as necrotic cells at 0.15 uM after 2 days by Annexin-V/FITC-propidium iodide staining-based flow cytometry (reference value: 1.1 %). The assay is classed as functional.
The subject of assay [6] is Bel-7402. Description: Cell cycle arrest in human Bel7402 cells assessed as accumulation at G2/M phase at 0.6 uM after 48 hrs by propidium iodide staining-based FACS analysis (reference value: 12.60 %). The assay is classed as functional. An outline of the steps: (§1)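 Bel-7402 cells seeded at 5.0 × 10³ cells/well and incubated 24 h at 37 °C, then exposed to test compound or DMSO solvent control for 48 h. Cells fixed in 70% ethanol, RNase-treated, PI-stained; DNA content of nuclei measured by flow cytometry.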

Assay [7] relates to Bel-7402. The experiment in a line: Cell cycle arrest in human Bel7402 cells assessed as accumulation at S phase at 0.6 uM after 48 hrs by propidium iodide staining-based FACS analysis (reference value: 39.17 %). The class given is functional. Summed up:
as §1

Assay [8] in a line: Cytotoxicity against human CaEs17 cells after 72 hrs by MTT assay. As to conditions: CaEs17, 72 h. The class given is functional, cell-based. An outline of the steps: (§2)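 K562, CaEs-17, Bel-7402 and MGC-803 cells in log phase seeded at 5 × 10⁴ cells/mL, incubated with or without test compounds at 37 °C, 5% CO₂; after 72 h MTT (5 mg/mL stock) added for 4 h, formazan dissolved in DMSO, OD read at 490 nm. Negative reference 0.1% DMSO, Taxol positive control. IC50 as mean ± S.D. of three independent experiments.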
Background: Tetrazolium dyes change colour on reduction, which living cells bring about.

Assay [9] relates to Bel-7402. The experiment in a line: Cytotoxicity against human Bel7402 cells after 72 hrs by MTT assay. The assay is classed as functional, cell-based. As to conditions: Bel-7402, 72 h. Summed up:
as §2

In a further assay the test system is K562. The experiment in a line: Cytotoxicity against human K562 cells after 72 hrs by MTT assay. The class given is functional, cell-based. Conditions: K562, 72 h. An outline of the steps:
as §2

Assay [10] concerns Bel-7402. Description: Induction of apoptosis in human Bel7402 cells assessed as reduction in Bcl2 expression after 48 hrs by Western blotting analysis. The assay is classed as functional, cell-based. Summed up: (§3)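 Bel-7402 cells treated with vehicle control or compound at 0.15, 0.3 or […] (so in the source). Lysates at […] protein per lane (so in the source) separated by 10% SDS-PAGE, transferred to nitrocellulose and immunoblotted, with β-actin measured as reference. Significance vs. vehicle control marked at P < 0.05 and P < 0.01.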

Assay [11] deals with Bel-7402. Description: Induction of apoptosis in human Bel7402 cells assessed as increase in cytochrome C expression after 48 hrs by Western blotting analysis. The class given is functional, cell-based. Summed up: as §3
A general note: A western blot detects proteins with antibodies after separation by electrophoresis.

Take `C=C1C(=O)[C@@]23C(=O)O[C@H]4CCC(C)(C)[C@H]5[C@H](O)OC[C@@]45[C@@H]2CC[C@@H]1[C@H]3OC(=O)c1ccc(Cl)cc1`: the Activity in the assay with Bel-7402 [1] was 50.5%; in the assay with Bel-7402 [2], 18.5%; with Bel-7402 [4] it was 8.8%; in the assay with Bel-7402 [5], 1%; in the assay on Bel-7402 [6] it was 28.76%; with Bel-7402 [7] it was 20.17%. The Activity result in the assay with Bel-7402 [10] and in the assay on Bel-7402 [11] was “Dose-dependent effect” in each case. Moreover, the viability at 0.3 µM in the assay on Bel-7402 [3] stood at 66.5%. Moreover, the IC50 in [8] came out at 280 nM; in the assay on Bel-7402 [9], 870 nM; in the assay with K562, 240 nM.
